Variants at the floor of the assay were thinned out.
B1: tRNA (parent)
chain: GUUCCGUUGGCGUAAUGGUAACGCGUCUCCCUCCUAAGGAGAAGACUGCGGGUUCGAGUCCCGUACGGAACG

Variants of: B1
Test: yeast fitness relative to wild type (ratio to wild type); higher = fitter; tRNA-Arg(CCU), competitive growth, 37 C, YPD
Outline: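 Amplicons of the tRNA-Arg(CCU) gene were sequenced, 100-nucleotide paired-end, from the start population and from each end population of a pooled yeast competition. The competition, in six parallel replicates, lasted 24 hours in YPD at 37°C. Fitness relative to wild type was calculated from changes in genotype frequencies. Genotypes had to have ≥ 100 starting reads, and estimates < 0.5 were set to 0.5.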

Which yeast fitness does the source give for A14C C34A C61U U64A A69G here?
The yeast fitness was no more than 0.5.

Which yeast fitness does the source give for A14C G23C A36U here?
The yeast fitness was 0.68.

With A14C U16G C29U U54C as the variant, how does the yeast fitness read?
Its yeast fitness is no more than 0.5.

Which yeast fitness does the source give for U13C U35A A70G here?
The yeast fitness was no more than 0.5.

For U13A G18C A20C C24U C30U A40C G68C, which yeast fitness is on record?
Its yeast fitness is no more than 0.5.

With U13A G39A as the variant, how does the yeast fitness read?
Its yeast fitness is 0.782.

With U13A G50A as the variant, how does the yeast fitness read?
Its yeast fitness is 0.806.

Which yeast fitness does the source give for U13A U28C G41A G44A A70U here?
Its yeast fitness is no more than 0.5.

Which yeast fitness does the source give for A14C C29G G48C G67A here?
The yeast fitness was no more than 0.5.

Which yeast fitness does the source give for U13G U47G C66U here?
Its yeast fitness is no more than 0.5.

With U13A C30U C55G G58C G67U as the variant, how does the yeast fitness read?
Its yeast fitness is no more than 0.5.

Which yeast fitness does the source give for U13A A21G here?
Its yeast fitness is 1.04.

For U13G G25C, which yeast fitness is on record?
Its yeast fitness is 0.797.

Which yeast fitness does the source give for G12C G18C A45G here?
Its yeast fitness is no more than 0.5.

Which yeast fitness does the source give for G12C G18C G25A C66U here?
The yeast fitness was no more than 0.5.

Which yeast fitness does the source give for A14C C34U A36G G39C here?
Its yeast fitness is 0.535.

Which yeast fitness does the source give for U13C C30A C31A here?
Its yeast fitness is 0.532.

Which yeast fitness does the source give for U13A U32C G63A here?
Its yeast fitness is 0.572.

With A14C C22U U32A C34U C66U as the variant, how does the yeast fitness read?
The yeast fitness was 0.576.

For U13G U47C, which yeast fitness is on record?
Its yeast fitness is 1.02.

For U13G U35G A40G G58C A65U, which yeast fitness is on record?
Its yeast fitness is no more than 0.5.

Which yeast fitness does the source give for A14C A21C C24U A36U A43U C55U here?
The yeast fitness was no more than 0.5.

With U13C C22U A45U as the variant, how does the yeast fitness read?
The yeast fitness was 0.713.

For U13C U16G C49G, which yeast fitness is on record?
Its yeast fitness is 0.617.

For A14C A40C U47C A57C, which yeast fitness is on record?
Its yeast fitness is no more than 0.5.

Which yeast fitness does the source give for U13A A45G here?
The yeast fitness was 0.92.

Which yeast fitness does the source give for U13A A20C A70C here?
Its yeast fitness is no more than 0.5.

For A14C G50A C55G C62A, which yeast fitness is on record?
Its yeast fitness is 0.692.

Which yeast fitness does the source give for U13C C31A C49G C61G here?
The yeast fitness was no more than 0.5.

With U13A A15U C24U A37U G67C as the variant, how does the yeast fitness read?
The yeast fitness was 0.591.

With A14C U28A C61G A69G as the variant, how does the yeast fitness read?
Its yeast fitness is no more than 0.5.

Which yeast fitness does the source give for G12U A36G here?
The yeast fitness was 0.758.

Which yeast fitness does the source give for A14C C29U C30G C31A C34A G52C here?
Its yeast fitness is no more than 0.5.

Which yeast fitness does the source give for U13A C27U C61A here?
Its yeast fitness is 0.619.

With A14C C46G C62U C66U as the variant, how does the yeast fitness read?
Its yeast fitness is no more than 0.5.

With G12C U59A A69C as the variant, how does the yeast fitness read?
Its yeast fitness is no more than 0.5.

With U13C C66U as the variant, how does the yeast fitness read?
The yeast fitness was 0.932.

Which yeast fitness does the source give for A14C U28A A42U U54A here?
Its yeast fitness is no more than 0.5.

With U13C C27U as the variant, how does the yeast fitness read?
The yeast fitness was 0.878.

Which yeast fitness does the source give for G12C U32G C33G G67C here?
Its yeast fitness is no more than 0.5.

Which yeast fitness does the source give for A14C U32G G58A A65C here?
The yeast fitness was 0.645.

For U13G A42C, which yeast fitness is on record?
Its yeast fitness is 1.

With U13G A40C C49G U53A as the variant, how does the yeast fitness read?
Its yeast fitness is no more than 0.5.

Which yeast fitness does the source give for A14C G51C here?
The yeast fitness was 0.53.

For U13C C55A, which yeast fitness is on record?
The yeast fitness was 0.611.

Which yeast fitness does the source give for A14C C30U A43G here?
Its yeast fitness is no more than 0.5.

With U13A U26G C27A G39C A42G G51C C66U A69U as the variant, how does the yeast fitness read?
The yeast fitness was no more than 0.5.

Which yeast fitness does the source give for U13G U19C C61U here?
The yeast fitness was no more than 0.5.

Which yeast fitness does the source give for G12C U32G C33G U47C A57C here?
Its yeast fitness is no more than 0.5.

For A14C U47C, which yeast fitness is on record?
The yeast fitness was 0.79.

For A14C C34A A37G A70U, which yeast fitness is on record?
The yeast fitness was no more than 0.5.

For A14C C22G G67A, which yeast fitness is on record?
The yeast fitness was no more than 0.5.

For G12C U26A C33A C34G A69G, which yeast fitness is on record?
Its yeast fitness is no more than 0.5.

Which yeast fitness does the source give for A14C U28C A40G C55A A57C C62U here?
Its yeast fitness is no more than 0.5.

Which yeast fitness does the source give for U13C G68C here?
Its yeast fitness is 0.877.

With G12U G39A C66G as the variant, how does the yeast fitness read?
The yeast fitness was no more than 0.5.

For U13A C29G A43G, which yeast fitness is on record?
Its yeast fitness is no more than 0.5.

For U13C A70C, which yeast fitness is on record?
The yeast fitness was 1.09.

With U13C C22G A36U C62U C66U A69C as the variant, how does the yeast fitness read?
Its yeast fitness is no more than 0.5.

Which yeast fitness does the source give for G12C U19C here?
Its yeast fitness is 0.66.

With G12C G23C A45U as the variant, how does the yeast fitness read?
The yeast fitness was 0.609.

Which yeast fitness does the source give for U13C A21G C31G A45G here?
Its yeast fitness is 0.619.

With U13A C55A C60G C62G as the variant, how does the yeast fitness read?
Its yeast fitness is no more than 0.5.

For A14C U19G G44C C62G, which yeast fitness is on record?
The yeast fitness was no more than 0.5.

For G12C U32G C33G G58A, which yeast fitness is on record?
Its yeast fitness is no more than 0.5.

For A14C U19G U59C A69G, which yeast fitness is on record?
Its yeast fitness is no more than 0.5.

Which yeast fitness does the source give for A14C C49G A70U here?
Its yeast fitness is no more than 0.5.

Which yeast fitness does the source give for G12C U26A G48A G56C here?
Its yeast fitness is no more than 0.5.

With U13A G41C G52A as the variant, how does the yeast fitness read?
The yeast fitness was no more than 0.5.

With G12C U53A as the variant, how does the yeast fitness read?
Its yeast fitness is 0.594.

Which yeast fitness does the source give for U13A G23C C27G C49U U53C C61A G68A here?
Its yeast fitness is no more than 0.5.

With U13A G38A C49G G50C A70G as the variant, how does the yeast fitness read?
Its yeast fitness is no more than 0.5.

For U13G G18A A20U C31G, which yeast fitness is on record?
Its yeast fitness is 0.566.

For A14C A21C C46A C49U, which yeast fitness is on record?
The yeast fitness was no more than 0.5.

With U13A A45C C49A A65U as the variant, how does the yeast fitness read?
Its yeast fitness is no more than 0.5.

Which yeast fitness does the source give for U13C U47C here?
The yeast fitness was 0.905.

Which yeast fitness does the source give for U13C C24U C34U here?
Its yeast fitness is no more than 0.5.

Which yeast fitness does the source give for U13C C24U C34G here?
Its yeast fitness is 0.556.

For U13C A15U U16A U19A C34U A57C, which yeast fitness is on record?
The yeast fitness was no more than 0.5.

For U13G A21U C22G U35A A65G A70C, which yeast fitness is on record?
The yeast fitness was no more than 0.5.

With U13A C22G C27G C31G C61G A69U as the variant, how does the yeast fitness read?
The yeast fitness was no more than 0.5.

For U13A U59A, which yeast fitness is on record?
The yeast fitness was 0.827.

Which yeast fitness does the source give for A14C A21G U53A here?
Its yeast fitness is no more than 0.5.

Which yeast fitness does the source give for A14C C34A G48C here?
The yeast fitness was no more than 0.5.

— the RNAGym collection of RNA variant scans (doi:10.1126/science.aae0568)
